Measurements: ChEMBL document CHEMBL1287796, “Discovery of new chemotype dipeptidyl peptidase IV inhibitors having (R)-3-amino-3-methyl piperidine as a pharmacophore” (Bioorg Med Chem Lett, 2010)
Active and inactive are the calls of the source. No cut-off for these calls is given here.

How the values were obtained:
Dipeptidyl peptidase 8 = Dipeptidyl peptidase 8 (Homo sapiens, UniProt Q6V1X1); assay: Inhibition of DPP8
Dipeptidyl peptidase 9 = Dipeptidyl peptidase 9 (Homo sapiens, UniProt Q86TI2); assay: Inhibition of DPP9
Sequence of Dipeptidyl peptidase 9 (Q86TI2 whole entry): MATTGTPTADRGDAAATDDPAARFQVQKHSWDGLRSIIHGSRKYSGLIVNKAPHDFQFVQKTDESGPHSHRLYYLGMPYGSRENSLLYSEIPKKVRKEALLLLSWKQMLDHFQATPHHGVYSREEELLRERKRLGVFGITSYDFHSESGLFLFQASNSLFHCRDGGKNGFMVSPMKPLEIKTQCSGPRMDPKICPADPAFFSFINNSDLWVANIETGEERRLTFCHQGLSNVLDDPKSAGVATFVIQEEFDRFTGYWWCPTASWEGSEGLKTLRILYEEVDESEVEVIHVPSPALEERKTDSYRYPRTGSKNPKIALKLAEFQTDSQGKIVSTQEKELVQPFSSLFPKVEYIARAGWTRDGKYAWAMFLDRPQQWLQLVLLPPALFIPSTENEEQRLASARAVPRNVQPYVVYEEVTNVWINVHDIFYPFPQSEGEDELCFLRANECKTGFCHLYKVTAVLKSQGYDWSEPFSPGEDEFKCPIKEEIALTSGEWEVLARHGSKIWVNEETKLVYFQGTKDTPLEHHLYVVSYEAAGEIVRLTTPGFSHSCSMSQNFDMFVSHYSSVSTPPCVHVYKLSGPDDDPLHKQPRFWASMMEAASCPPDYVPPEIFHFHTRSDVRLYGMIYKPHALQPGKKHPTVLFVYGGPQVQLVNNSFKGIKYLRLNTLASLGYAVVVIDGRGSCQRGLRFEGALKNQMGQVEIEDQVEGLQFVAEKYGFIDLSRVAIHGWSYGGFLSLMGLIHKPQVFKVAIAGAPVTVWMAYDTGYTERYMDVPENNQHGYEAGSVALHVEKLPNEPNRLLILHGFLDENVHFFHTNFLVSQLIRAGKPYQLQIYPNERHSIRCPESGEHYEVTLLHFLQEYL

Cytochrome P450 1A2 = molecular target: T1, Cytochrome P450 1A2 (Homo sapiens, UniProt P05177); assay: Inhibition of CYP1A2 in human liver microsomes after 10 mins; format: ADME, Microsome
T1 sequence (P05177 whole entry): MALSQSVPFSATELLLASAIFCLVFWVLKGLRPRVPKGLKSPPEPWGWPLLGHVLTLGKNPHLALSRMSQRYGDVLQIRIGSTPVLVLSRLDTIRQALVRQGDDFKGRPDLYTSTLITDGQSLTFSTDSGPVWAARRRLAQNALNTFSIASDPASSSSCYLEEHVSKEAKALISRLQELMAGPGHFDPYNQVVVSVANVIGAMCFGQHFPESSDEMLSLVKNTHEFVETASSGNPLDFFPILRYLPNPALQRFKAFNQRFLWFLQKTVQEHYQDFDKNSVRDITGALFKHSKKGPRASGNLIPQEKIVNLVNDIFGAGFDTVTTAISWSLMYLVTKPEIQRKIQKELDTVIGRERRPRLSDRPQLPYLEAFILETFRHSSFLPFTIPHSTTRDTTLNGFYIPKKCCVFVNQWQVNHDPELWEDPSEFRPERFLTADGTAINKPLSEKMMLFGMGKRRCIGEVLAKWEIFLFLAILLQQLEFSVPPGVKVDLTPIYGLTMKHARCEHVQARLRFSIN
Outline: (§1)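 Human liver microsomes incubated with test compound and NADPH for 10 min; CYP isoform inhibition reported as IC50.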

Cytochrome P450 2D6 = Cytochrome P450 2D6 (Homo sapiens, UniProt P10635); assay: Inhibition of CYP2D6 in human liver microsomes after 10 mins; format: ADME, Microsome; outline: as §1
Sequence of Cytochrome P450 2D6 (P10635 whole entry): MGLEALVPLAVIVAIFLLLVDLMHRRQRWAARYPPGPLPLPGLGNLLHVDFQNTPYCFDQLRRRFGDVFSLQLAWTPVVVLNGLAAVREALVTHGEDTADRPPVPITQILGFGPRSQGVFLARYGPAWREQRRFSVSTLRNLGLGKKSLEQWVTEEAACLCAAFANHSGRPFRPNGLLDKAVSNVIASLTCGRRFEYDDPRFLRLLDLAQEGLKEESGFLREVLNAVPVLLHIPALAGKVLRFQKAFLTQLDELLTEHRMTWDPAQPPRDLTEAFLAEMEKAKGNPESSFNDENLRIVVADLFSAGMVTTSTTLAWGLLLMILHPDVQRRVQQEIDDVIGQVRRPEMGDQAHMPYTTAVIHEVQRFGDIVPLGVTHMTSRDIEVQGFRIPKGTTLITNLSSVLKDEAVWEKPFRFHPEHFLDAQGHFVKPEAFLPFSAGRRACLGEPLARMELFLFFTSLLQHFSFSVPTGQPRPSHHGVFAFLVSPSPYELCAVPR

Cytochrome P450 3A4 = Cytochrome P450 3A4 (Homo sapiens, UniProt P08684); assay: Inhibition of CYP3A4 in human liver microsomes after 10 mins; format: ADME, Microsome; outline: as §1
Sequence of Cytochrome P450 3A4 (P08684 whole entry): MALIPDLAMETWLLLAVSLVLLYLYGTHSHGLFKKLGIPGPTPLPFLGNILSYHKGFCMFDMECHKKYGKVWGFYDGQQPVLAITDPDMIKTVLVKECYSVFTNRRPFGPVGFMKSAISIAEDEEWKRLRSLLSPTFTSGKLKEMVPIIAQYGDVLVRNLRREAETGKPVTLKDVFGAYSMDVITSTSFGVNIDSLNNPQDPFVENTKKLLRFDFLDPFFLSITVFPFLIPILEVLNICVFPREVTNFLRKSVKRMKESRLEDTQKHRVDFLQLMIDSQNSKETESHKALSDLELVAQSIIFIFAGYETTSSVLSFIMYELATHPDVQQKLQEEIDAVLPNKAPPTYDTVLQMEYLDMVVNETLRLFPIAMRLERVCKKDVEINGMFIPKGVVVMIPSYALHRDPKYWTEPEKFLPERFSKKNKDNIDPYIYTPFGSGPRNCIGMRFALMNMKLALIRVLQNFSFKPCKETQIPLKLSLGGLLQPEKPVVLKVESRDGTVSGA

Liver microsomes [1] = assay: Metabolic stability in human liver microsomes at 10 uM after 39 mins; format: ADME, Microsome; conditions: 0.5 h, in the assay text read “30 mins” for “39 mins”
Outline: (§2)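 Compound incubated for 30 min with hepatic microsomes (human or rat) plus NADPH. Metabolic stability is expressed as clearance in ml/min/mg protein.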

Liver microsomes [2] = assay: Metabolic stability in rat liver microsomes at 10 uM after 39 mins; format: ADME, Microsome; conditions: 0.5 h, in the assay text read “30 mins” for “39 mins”; outline: as §2
[3] = Clearance in rat at 1 mg/kg, iv; format: ADME, organism-based; parameters: dose 1 mg/kg, route intravenous; conditions: in vivo
[4] = Volume of distribution at steady state in rat at 1 mg/kg, iv; format: ADME, organism-based; parameters: dose 1 mg/kg, route intravenous; conditions: in vivo, read-out: Vdss
[5] = Half life in rat at 10 mg/kg, po; format: ADME, organism-based; parameters: dose 10 mg/kg, route oral; conditions: in vivo
[6] = Oral bioavailability in rat at 10 mg/kg; format: ADME, organism-based; conditions: in vivo
[7] = Protein binding in human serum; format: ADME, cell-free; conditions: read-out: PB (converted)
[8] = Tmax in rat at 1 mg/kg, iv and 10 mg/kg, po; format: ADME, organism-based; conditions: in vivo
Rattus norvegicus [9] = species: Rattus norvegicus; conditions: Zucker-Fatty, 1 mg/kg
Rattus norvegicus [10] = species: Rattus norvegicus; conditions: Zucker-Fatty, 1 mg/kg; remark: listed apart in the source
[11] = Lipophilicity, log P of the compound; format: physicochemical; conditions: octanol/water

Sequence of Dipeptidyl peptidase 8 (Q6V1X1 whole entry): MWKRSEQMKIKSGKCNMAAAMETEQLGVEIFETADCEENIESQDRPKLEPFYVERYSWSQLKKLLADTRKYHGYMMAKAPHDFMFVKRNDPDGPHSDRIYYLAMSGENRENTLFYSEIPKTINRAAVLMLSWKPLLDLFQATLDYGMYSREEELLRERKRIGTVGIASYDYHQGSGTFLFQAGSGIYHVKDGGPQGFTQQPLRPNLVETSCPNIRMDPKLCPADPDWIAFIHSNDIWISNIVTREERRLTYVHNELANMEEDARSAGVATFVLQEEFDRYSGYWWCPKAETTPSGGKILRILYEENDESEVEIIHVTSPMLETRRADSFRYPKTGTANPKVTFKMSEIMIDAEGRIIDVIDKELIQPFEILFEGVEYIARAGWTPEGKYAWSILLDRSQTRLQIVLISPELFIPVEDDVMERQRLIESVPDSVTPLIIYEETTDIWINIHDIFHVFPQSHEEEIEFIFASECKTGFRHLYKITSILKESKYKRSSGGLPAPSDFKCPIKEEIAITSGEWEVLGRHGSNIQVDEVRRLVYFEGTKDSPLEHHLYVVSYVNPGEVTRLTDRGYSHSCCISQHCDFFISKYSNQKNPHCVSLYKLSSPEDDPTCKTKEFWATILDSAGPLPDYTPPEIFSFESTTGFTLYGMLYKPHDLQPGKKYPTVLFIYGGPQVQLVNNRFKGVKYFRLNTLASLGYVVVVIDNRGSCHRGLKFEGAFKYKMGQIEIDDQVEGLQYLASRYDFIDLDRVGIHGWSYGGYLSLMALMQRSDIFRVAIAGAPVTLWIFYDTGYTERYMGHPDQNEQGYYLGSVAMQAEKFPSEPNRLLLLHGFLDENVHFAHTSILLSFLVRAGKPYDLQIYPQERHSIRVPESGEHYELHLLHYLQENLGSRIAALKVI

Cn1cnc2cc(N3CCC[C@@](C)(N)C3)n(Cc3cc(F)ccc3C#N)c2c1=O
IC50 (Dipeptidyl peptidase 8): > 10 µM | IC50 (Dipeptidyl peptidase 9): > 10 µM

Cl.Cn1c(=O)c2c(cc(N3CCC[C@@](C)(N)C3)n2Cc2cc(F)ccc2Cl)n(CCCO)c1=O
IC50 (Dipeptidyl peptidase 8): > 10 µM | IC50 (Dipeptidyl peptidase 9): > 10 µM | IC50 (Cytochrome P450 1A2): > 40 µM | IC50 (Cytochrome P450 2D6): 0.2 µM | IC50 (Cytochrome P450 3A4): 7.7 µM | Microsomal clearance (Liver microsomes [1]): 16 µL/min/mg | Microsomal clearance (Liver microsomes [2]): 17 µL/min/mg

CCn1c(=O)n(C)c(=O)c2c1cc(N1CCC[C@@](C)(N)C1)n2Cc1cc(F)ccc1C#N.Cl
IC50 (Dipeptidyl peptidase 8): > 10 µM | IC50 (Dipeptidyl peptidase 9): > 10 µM | IC50 (Cytochrome P450 1A2): 26.8 µM | IC50 (Cytochrome P450 2D6): 0.4 µM | IC50 (Cytochrome P450 3A4): 9.4 µM | Microsomal clearance (Liver microsomes [1]): 21 µL/min/mg | Microsomal clearance (Liver microsomes [2]): < 10 µL/min/mg

Cc1ccc(F)cc1Cn1c(N2CCC[C@@](C)(N)C2)cc2c1c(=O)n(C)c(=O)n2C.Cl
IC50 (Dipeptidyl peptidase 8): > 10 µM | IC50 (Dipeptidyl peptidase 9): > 10 µM | IC50 (Cytochrome P450 1A2): > 40 µM | IC50 (Cytochrome P450 2D6): > 40 µM | IC50 (Cytochrome P450 3A4): 20.2 µM | Microsomal clearance (Liver microsomes [1]): 56 µL/min/mg | Microsomal clearance (Liver microsomes [2]): 13 µL/min/mg | clearance [3]: 51.5 mL/min/kg | Vd [4]: 14.4 L/kg | half-life [5]: 4.69 h | bioavailability [6]: 69.3% | fraction unbound [7]: 0.049 | Tmax [8]: 3 h | inhibition (Rattus norvegicus [9]): Active | inhibition (Rattus norvegicus [10]): Active

Cl.Cn1c(=O)c2c(cc(N3CCC[C@@](C)(N)C3)n2Cc2cc(F)ccc2Cl)n(C)c1=O
IC50 (Dipeptidyl peptidase 8): > 10 µM | IC50 (Dipeptidyl peptidase 9): > 10 µM | IC50 (Cytochrome P450 1A2): > 40 µM | IC50 (Cytochrome P450 2D6): 3.4 µM | IC50 (Cytochrome P450 3A4): 10.2 µM | Microsomal clearance (Liver microsomes [1]): 82 µL/min/mg | Microsomal clearance (Liver microsomes [2]): 46 µL/min/mg

CCOCCCn1c(=O)n(C)c(=O)c2c1cc(N1CCC[C@@](C)(N)C1)n2Cc1cc(F)ccc1Cl
IC50 (Dipeptidyl peptidase 8): > 10 µM | IC50 (Dipeptidyl peptidase 9): > 10 µM

Cc1ccc(F)cc1Cn1c(N2CCC[C@@](C)(N)C2)cc2ncn(C)c(=O)c21.Cl
IC50 (Dipeptidyl peptidase 8): > 10 µM | IC50 (Dipeptidyl peptidase 9): > 10 µM | IC50 (Cytochrome P450 1A2): > 40 µM | IC50 (Cytochrome P450 2D6): 14.3 µM | IC50 (Cytochrome P450 3A4): 11.9 µM | Microsomal clearance (Liver microsomes [1]): 48 µL/min/mg | Microsomal clearance (Liver microsomes [2]): 264 µL/min/mg

Cn1cnc2cc(N3CCC[C@@](C)(N)C3)n(Cc3cc(F)ccc3Cl)c2c1=O
IC50 (Dipeptidyl peptidase 8): > 10 µM | IC50 (Dipeptidyl peptidase 9): > 10 µM

CN(C)C(=O)Cn1c(=O)n(C)c(=O)c2c1cc(N1CCC[C@@](C)(N)C1)n2Cc1cc(F)ccc1Cl.Cl
IC50 (Dipeptidyl peptidase 8): > 10 µM | IC50 (Dipeptidyl peptidase 9): > 10 µM | IC50 (Cytochrome P450 1A2): 26.3 µM | IC50 (Cytochrome P450 2D6): < 0.165 µM | IC50 (Cytochrome P450 3A4): 13.4 µM | Microsomal clearance (Liver microsomes [1]): 19 µL/min/mg | Microsomal clearance (Liver microsomes [2]): < 10 µL/min/mg

Cn1cnc2cc(N3CCC[C@@](C)(N)C3)n(Cc3ccccc3C#N)c2c1=O
IC50 (Dipeptidyl peptidase 8): > 10 µM | IC50 (Dipeptidyl peptidase 9): > 10 µM

Cn1c(=O)c2c(cc(N3CCC[C@@](C)(N)C3)n2Cc2ccccc2C#N)n(C)c1=O
logP [11]: 0.28 | IC50 (Dipeptidyl peptidase 8): > 10 µM | IC50 (Dipeptidyl peptidase 9): > 10 µM
